Active and inactive are the calls of the source.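 The calls were made as follows, unless noted: active = GFP response above 150% of the DMSO level; inconclusive = fewer than 70 events counted for a yeast strain; inactive = the rest.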

Assay [1] in a line: hit retest on RPL19A-GFP reporter strain – cell-based, S. cerevisiae, flow cytometry, cherry picks, mother/daughter gates, confirmation (AID 2270;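 active = GFP response below 50% of the DMSO control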). The conditions noted are these: 3 h, at 10 µM, stronger effect = lower value, 100 = same GFP as DMSO wells. For orientation: Flow cytometry measures light scatter and fluorescence of single cells or particles in a stream.
The nature of assay [2]: yeast TOR pathway reporter LAP4-GFP change – cell-based, cherry picks, flow cytometry, mother/daughter gates, confirmation (AID 2271;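 active = GFP response above 150% of the DMSO control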;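 also: ratio of sample to DMSO plate mean so 100% equals DMSO level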). The conditions noted are these: S. cerevisiae LAP4-GFP strain, 3 h, at 10 µM, stronger effect = higher value, 100 means same as DMSO control. An outline of the steps:
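Material: Alexa Fluor 633-labelled Saccharomyces cerevisiae GFP-fusion strain, single-plex | Amount: Yeast cells seeded at OD600 of 0.2 | Buffer or medium: SC growth medium | Schedule: 3 h exposure, 30 °C | Measured by: HT flow cytometry, GFP fluorescence channel | Evaluation: % GFP response vs DMSO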

Assay [3] is described as follows: TOR pathway reporter MEP2-GFP, retest of hits – S. cerevisiae, flow cytometry GFP, cherry picks, confirmation (AID 2272;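 active = GFP response above 150% of the DMSO control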;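 also: ratio of well signal to plate DMSO mean so 100% equals DMSO level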). The conditions noted are these: S. cerevisiae MEP2-GFP strain, 3 h, at 10 µM, stronger effect = higher value.
Assay [4] is described as follows: yeast AGP1-GFP fluorescence change, single-dose – cell-based, flow cytometry, S. cerevisiae, cherry picks, confirmation (AID 2273).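 Also: median GFP channel fluorescence over the whole cell population gate.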 The conditions noted are these: S. cerevisiae AGP1-GFP strain, 3 h, at 10 µM.
Assay [5] in a line: TOR pathway CIT2 reporter hit retest – S. cerevisiae, GFP fusion, cherry picks, mother/daughter gates, confirmation (AID 2274). As to conditions: S. cerevisiae CIT2-GFP strain, flow cytometry, 3 h, at 10 µM, stronger effect = higher value.
The mark [6] stands for this setting: measured here: daughter cell gate.
Where [7] appears, read: measured here: mother cell gate.
Where [8] appears, read: measured here: daughter cell gate response.
[9] abbreviates: measured here: mother cell gate response.

Regarding `C=CCn1c(=O)c(C(=O)NCCc2ccccc2)c(O)c2ccccc21`, the GFP response vs DMSO is 98.4% (inactive) in assay [1], 98.9% in assay [1] (setting [6]), 100% in assay [1] (setting [7]) and 96.2% (inactive) in assay [3]. Also, the GFP response relative to DMSO is 90.2% (inactive) in assay [2], 89.6% in assay [2] (setting [8]) and 91.9% in assay [2] (setting [9]). Also, the GFP response, % of DMSO in assay [4] was 102% (inactive); in assay [5] it was 99.7% (inactive); in assay [5] (setting [6]), 99.1%; in assay [5] (setting [7]) it was 101%.

Regarding `O=C(Nc1nc(-c2ccccc2)cs1)c1ccc(Br)o1`, the GFP response vs DMSO is 102% (inactive) in assay [1], 101% in assay [1] (setting [6]), 101% in assay [1] (setting [7]) and 99% (inactive) in assay [3]. Moreover, the GFP response relative to DMSO in assay [2] was 106% (inactive); in assay [2] (setting [8]), 101%; in assay [2] (setting [9]), 108%. The GFP response, % of DMSO was 94.9% (inactive) in assay [4], 108% (inactive) in assay [5], 105% in assay [5] (setting [6]) and 107% in assay [5] (setting [7]).

Take `CC[n+]1c(/C=C/c2ccc(N(C)C)cc2)ccc2ccccc21`: the GFP response vs DMSO is 99.4% (inactive) in assay [1], 96.6% in assay [1] (setting [6]), 96.5% in assay [1] (setting [7]) and 118% (inactive) in assay [3]. For the same molecule, the GFP response relative to DMSO in assay [2] is 105% (inactive); in assay [2] (setting [8]) it was 104%; in assay [2] (setting [9]) it was 106%. Besides, the GFP response, % of DMSO was 101% (inactive) in assay [4], 97.3% (inactive) in assay [5], 97.4% in assay [5] (setting [6]) and 96.8% in assay [5] (setting [7]).

`CCOC(=O)C1=C(Cc2ccc(Cl)cc2)C(=O)c2ccccc2C1=O`: the GFP response vs DMSO in assay [1] is 99.1% (inactive); in assay [1] (setting [6]) it was 98.5%; in assay [1] (setting [7]), 98.1%; in assay [3] it was 104% (inactive). For the same molecule, the GFP response relative to DMSO in assay [2] was 112% (inactive); in assay [2] (setting [8]) it was 107%; in assay [2] (setting [9]), 111%. For the same molecule, the GFP response, % of DMSO in assay [4] was 97.3% (inactive); in assay [5], 99.3% (inactive); in assay [5] (setting [6]) it was 102%; in assay [5] (setting [7]), 94.5%.

Turning to `CCOC(=O)c1sc(Nc2nc3c(OC)cccc3s2)nc1C`, the GFP response vs DMSO in assay [1] is 103% (inactive); in assay [1] (setting [6]), 77.4%; in assay [1] (setting [7]) it was 69%; in assay [3], 112% (inactive). Besides, the figures for the GFP response relative to DMSO in assay [2], in assay [2] (setting [8]) and in assay [2] (setting [9]) were 97% (inactive), 94.2% and 92%, respectively. Moreover, the GFP response, % of DMSO was 106% (inactive) in assay [4], 100% (inactive) in assay [5], 90.2% in assay [5] (setting [6]) and 90.7% in assay [5] (setting [7]).

For `O=C(Cn1c(=O)oc2cc(S(=O)(=O)N3CCCC3)ccc21)Nc1ccccc1Br`, the GFP response vs DMSO in assay [1] was 93.7% (inactive); in assay [1] (setting [6]), 92.6%; in assay [1] (setting [7]), 94.3%; in assay [3] it was 102% (inactive). For the same molecule, the GFP response relative to DMSO in assay [2] was 97.9% (inactive); in assay [2] (setting [8]), 97.6%; in assay [2] (setting [9]) it was 96.1%. In addition, the GFP response, % of DMSO in assay [4] was 99.9% (inactive); in assay [5], 101% (inactive); in assay [5] (setting [6]), 103%; in assay [5] (setting [7]) it was 102%.

As for `CCCn1c(=O)c(C(=O)NCc2ccc(OC)c(OC)c2)c(O)c2ccccc21`, the GFP response vs DMSO was 98% (inactive) in assay [1], 97.6% in assay [1] (setting [6]), 97.6% in assay [1] (setting [7]) and 107% (inactive) in assay [3]. The results for the GFP response relative to DMSO in assay [2], in assay [2] (setting [8]) and in assay [2] (setting [9]) were 102% (inactive), 102% and 103%, respectively. The GFP response, % of DMSO in assay [4] is 95% (inactive); in assay [5], 101% (inactive); in assay [5] (setting [6]), 97.2%; in assay [5] (setting [7]) it was 101%.

In the case of `CCn1c2ccccc2c2cc(/C=N/n3cn[nH]c3=S)ccc21`, the GFP response vs DMSO in assay [1] was 93.6% (inactive); in assay [1] (setting [6]), 91.6%; in assay [1] (setting [7]) it was 93.3%; in assay [3], 97.2% (inactive). The GFP response relative to DMSO in assay [2] was 139% (inactive); in assay [2] (setting [8]) it was 128%; in assay [2] (setting [9]), 141%. In addition, the GFP response, % of DMSO is 94.3% (inactive) in assay [4], 87.5% (inactive) in assay [5], 86.9% in assay [5] (setting [6]) and 84.8% in assay [5] (setting [7]).

For `O=C(COC(=O)/C=C/c1cccs1)Nc1nc(-c2ccccc2)cs1`, the GFP response vs DMSO in assay [1] is 101% (inactive); in assay [1] (setting [6]) it was 99.9%; in assay [1] (setting [7]), 99.7%; in assay [3] it was 105% (inactive). The GFP response relative to DMSO in assay [2] is 102% (inactive); in assay [2] (setting [8]), 101%; in assay [2] (setting [9]), 101%. The GFP response, % of DMSO in assay [4] is 93.3% (inactive); in assay [5] it was 99.7% (inactive); in assay [5] (setting [6]), 99.1%; in assay [5] (setting [7]), 98.5%.

Turning to `Cc1onc(-c2c(Cl)cccc2Cl)c1NC(=O)NNc1c(Cl)cncc1Cl`, the GFP response vs DMSO in assay [1] was 99.8% (inactive); in assay [1] (setting [6]), 99.4%; in assay [1] (setting [7]) it was 99.2%; in assay [3], 100% (inactive). Besides, the results for the GFP response relative to DMSO in assay [2], in assay [2] (setting [8]) and in assay [2] (setting [9]) were 103% (inactive), 102% and 100%, respectively. Besides, the GFP response, % of DMSO in assay [4] is 97.2% (inactive); in assay [5], 99.7% (inactive); in assay [5] (setting [6]) it was 101%; in assay [5] (setting [7]), 97.3%.

Consider `CCN(CC)S(=O)(=O)c1cccc(C(=O)NCC(c2ccccc2)N(C)C)c1` (stereo unspecified), for which the GFP response vs DMSO in assay [1] is 99.7% (inactive); in assay [1] (setting [6]) it was 102%; in assay [1] (setting [7]), 98.5%; in assay [3], 106% (inactive). Also, the GFP response relative to DMSO in assay [2] is 110% (inactive); in assay [2] (setting [8]), 111%; in assay [2] (setting [9]), 106%. Moreover, the GFP response, % of DMSO is 104% (inactive) in assay [4], 104% (inactive) in assay [5], 106% in assay [5] (setting [6]) and 98% in assay [5] (setting [7]).

For the molecule `CCOc1ccc(N2C(=O)CC(Sc3nccc(C)n3)C2=O)cc1` (stereo unspecified), the GFP response vs DMSO in assay [1] was 97.3% (inactive); in assay [1] (setting [6]) it was 99.3%; in assay [1] (setting [7]), 97.3%; in assay [3], 103% (inactive). Moreover, the GFP response relative to DMSO is 97.7% (inactive) in assay [2], 97.5% in assay [2] (setting [8]) and 97.4% in assay [2] (setting [9]). The GFP response, % of DMSO is 102% (inactive) in assay [4], 100% (inactive) in assay [5], 97.6% in assay [5] (setting [6]) and 102% in assay [5] (setting [7]).

For the molecule `S=C(Sc1ccc(Cl)cc1)Sc1ccc(Cl)cc1`, the GFP response vs DMSO in assay [1] is 97.6% (inactive); in assay [1] (setting [6]), 93.2%; in assay [1] (setting [7]), 95.1%; in assay [3] it was 112% (inactive). For the same molecule, the GFP response relative to DMSO in assay [2] is 112% (inactive); in assay [2] (setting [8]), 108%; in assay [2] (setting [9]), 115%. The GFP response, % of DMSO in assay [4] is 110% (inactive); in assay [5], 112% (inactive); in assay [5] (setting [6]) it was 105%; in assay [5] (setting [7]), 107%.

Take `O=C(OCc1ccco1)c1ccc(S(=O)(=O)N2CCCCC2)cc1`: the GFP response vs DMSO in assay [1] was 101% (inactive); in assay [1] (setting [6]) it was 97.9%; in assay [1] (setting [7]), 101%; in assay [3], 99% (inactive). Besides, the GFP response relative to DMSO in assay [2] was 98.2% (inactive); in assay [2] (setting [8]), 97.5%; in assay [2] (setting [9]), 98.4%. Besides, the GFP response, % of DMSO was 96.1% (inactive) in assay [4], 102% (inactive) in assay [5], 99.2% in assay [5] (setting [6]) and 91.9% in assay [5] (setting [7]).

In the case of `CCOC(=O)c1c(C)[nH]c(C)c1C(=O)COC(=O)c1cc2ccccc2cc1O`, the GFP response vs DMSO in assay [1] was 96.2% (inactive); in assay [1] (setting [6]), 97.3%; in assay [1] (setting [7]), 94.8%; in assay [3], 103% (inactive). Also, the GFP response relative to DMSO in assay [2] was 106% (inactive); in assay [2] (setting [8]), 104%; in assay [2] (setting [9]), 109%. In addition, the GFP response, % of DMSO in assay [4] is 103% (inactive); in assay [5], 98.4% (inactive); in assay [5] (setting [6]), 96.8%; in assay [5] (setting [7]), 96.7%.

On to `O=[N+]([O-])c1ccccc1OCCOc1ccccc1[N+](=O)[O-]`, for which the GFP response vs DMSO in assay [1] is 103% (inactive); in assay [1] (setting [6]) it was 101%; in assay [1] (setting [7]), 100%; in assay [3], 102% (inactive). Besides, the values for the GFP response relative to DMSO in assay [2], in assay [2] (setting [8]) and in assay [2] (setting [9]) were 106% (inactive), 101% and 101%, respectively. The GFP response, % of DMSO was 106% (inactive) in assay [4], 105% (inactive) in assay [5], 103% in assay [5] (setting [6]) and 98.5% in assay [5] (setting [7]).

Source of the values: PubChem BioAssay.
